Data set [1] can be described thus: Half life in cynomolgus monkey at 1 to 2 mg/kg, iv. To be noted: in vivo. The class given is ADME, organism-based, Macaca fascicularis. Details: dose 1-2 mg/kg, route intravenous. In outline: (§1)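 Male cynomolgus monkeys received a single i.v. dose of about 1–2 mg/kg in isotonic phosphate-mannitol vehicle, given as cassettes (typically n ≤ 8). Plasma was protein-precipitated with 0.5% formic acid in acetonitrile and peptide measured by reversed-phase HPLC. Parameters were fitted with mono- or biexponential models.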

For data set [2], the system named is Human immunodeficiency virus 1. The data set can be described thus: Antiviral activity against HIV1 3B infected in human PBMCs by reverse transcriptase assay. In kind it is functional, organism-based. Particulars: Human immunodeficiency virus 1, 3B. Put shortly: (§2)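 CD8-depleted activated PBMC targets infected at high MOI by spinoculation; infected cells incubated with uninfected targets at 2 × 10⁵ cells per well with serially diluted peptide for 9 days. Fresh compound added and samples taken every 2–3 days. Replication read by reverse transcriptase assay; IC50 from reduction in RT signal relative to infected untreated wells.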

Data set [3] deals with Human immunodeficiency virus 1. Description: Binding affinity to HIV1 gp41 heptad repeat 1 region assessed as thermal stability of HR1/HR2 peptide bundle complex at 1 uM in presence of 8M urea.
The subject of data set [4] is Human immunodeficiency virus 1. Description: Antiviral activity against HIV1 098-T1249 isolate infected in human PBMCs by reverse transcriptase assay. In kind it is functional, organism-based. Put shortly:
as §2

In data set [5] the test system is Human immunodeficiency virus 1. The data set can be described thus: Antiviral activity against HIV1 098-T651 isolate infected in human PBMCs by reverse transcriptase assay. In kind it is functional, organism-based. Put shortly: as §2
Data set [6] can be described thus: Clearance in cynomolgus monkey at 1 to 2 mg/kg, iv. To be noted: in vivo. The class given is ADME, organism-based, Macaca fascicularis. Details: dose 1-2 mg/kg, route intravenous. Put shortly:
as §1

Data set [7] deals with Human immunodeficiency virus 1. The data set can be described thus: Antiviral activity against HIV1 098 isolate infected in human PBMCs by reverse transcriptase assay. The class given is functional, organism-based. Put shortly: as §2
The test system of data set [8] is Human immunodeficiency virus 1. Description: Antiviral activity against HIV1 098-T20 isolate infected in human PBMCs by reverse transcriptase assay. In kind it is functional, organism-based. Put shortly:
as §2

Values after ≈ are worked out from the molar mass of the structure shown.

`CC[C@H](C)[C@H](NC(=O)[C@H](CCC(N)=O)NC(=O)[C@H](C)NC(=O)[C@H](CCC(N)=O)NC(=O)[C@H](CCC(=O)O)NC(=O)[C@H](CC(C)C)NC(=O)[C@H](CC(C)C)NC(=O)[C@H](C)NC(=O)[C@@H](NC(=O)[C@@H](NC(=O)[C@H](CCCCN)NC(=O)[C@H](CCC(N)=O)NC(=O)[C@H](CCC(=O)O)NC(=O)[C@H](Cc1c[nH]c2ccccc12)NC(=O)[C@H](CCC(=O)O)NC(=O)[C@H](CCC(N)=O)NC(=O)[C@@H](N)Cc1c[nH]c2ccccc12)[C@@H](C)CC)[C@@H](C)O)C(=O)N[C@@H](CCC(N)=O)C(=O)N[C@@H](CCC(N)=O)C(=O)N[C@@H](CCC(=O)O)C(=O)N[C@@H](CCCCN)C(=O)N[C@@H](CC(N)=O)C(=O)N[C@@H](CCC(=O)O)C(=O)N[C@@H](Cc1ccc(O)cc1)C(=O)N[C@@H](CCC(=O)O)C(=O)N[C@@H](CC(C)C)C(=O)N[C@@H](CCC(N)=O)C(=O)N[C@@H](CCCCN)C(=O)N[C@@H](CC(C)C)C(=O)N[C@@H](CC(=O)O)C(=O)N[C@@H](CCCCN)C(=O)N[C@@H](Cc1c[nH]c2ccccc12)C(=O)N[C@@H](C)C(=O)N[C@@H](CO)C(=O)N[C@@H](CC(C)C)C(=O)N[C@@H](Cc1c[nH]c2ccccc12)C(=O)N[C@@H](CCC(=O)O)C(=O)N[C@@H](Cc1c[nH]c2ccccc12)C(=O)N[C@@H](Cc1ccccc1)C(=O)O` had a half-life in data set [1] of 5.9 h. The IC50 in data set [2] is 0.003 µg/mL (≈ 0.601 nM); in data set [4], 0.363 µg/mL (≈ 72.7 nM); in data set [5], 8.14 µg/mL (≈ 1630 nM); in data set [7], 0.013 µg/mL (≈ 2.6 nM); in data set [8] it was 0.022 µg/mL (≈ 4.4 nM). The Tm in data set [3] was 59 °C. Further, the clearance in data set [6] is 0.167 mL/min/kg.
Take “H-TTWEAWDRAIAEYAARIEALIRAAQELQEKLEAALREL-OH”: the half-life in data set [1] was 30.8 h. Moreover, the IC50 worked out at 0.172 µg/mL in data set [2]; 0.555 µg/mL in data set [4]; 0.987 µg/mL in data set [5]; 0.6 µg/mL in data set [7]; 0.416 µg/mL in data set [8]. The Tm in data set [3] came out at 92 °C. The molecule further showed a clearance in data set [6] of 0.0333 mL/min/kg.
For the molecule “H-TTWEAWDRAIAEYAARIEALIRAAQELQEKNEAALREL-OH”, in data set [1], the half-life is 7.6 h. In addition, the IC50 came to 0.007 µg/mL in data set [2]; 0.03 µg/mL in data set [4]; 0.02 µg/mL in data set [5]; 0.021 µg/mL in data set [7]; 0.035 µg/mL in data set [8]. The Tm in data set [3] stood at 89 °C. The molecule further had a clearance in data set [6] of 0.433 mL/min/kg.
In data set [1], “H-TTWEAWDRAIAEYAARIEALIRAAQEQQEKLEAALREL-OH” showed a half-life of 17.9 h. In addition, the 50% inhibitory concentration (IC50) was found to be 0.012 µg/mL in data set [2]; 0.025 µg/mL in data set [4]; 0.044 µg/mL in data set [5]; 0.045 µg/mL in data set [7]; 0.028 µg/mL in data set [8]. Besides, in data set [3], the Tm came out at 86 °C. The molecule further showed a clearance in data set [6] of 0.15 mL/min/kg.
For “H-TTWEAWDRAIAEYAARIEALIRAAQEQQEKLEAVLREL-OH”, in data set [1], the half-life is 28.6 h. Further, the IC50 stood at 0.022 µg/mL in data set [2]; 0.046 µg/mL in data set [4]; 0.242 µg/mL in data set [5]; 0.049 µg/mL in data set [7]; 0.093 µg/mL in data set [8]. For the same molecule, the Tm in data set [3] is 85 °C. The same molecule showed a clearance in data set [6] of 0.0667 mL/min/kg.
“H-TTWEAWDRAIAEYAARIEALIRALQELQEKNEAALREL-OH” showed a half-life in data set [1] of 8.6 h. The IC50 was 0.03 µg/mL in data set [2]; 0.147 µg/mL in data set [4]; 0.242 µg/mL in data set [5]; 0.054 µg/mL in data set [7]; 0.084 µg/mL in data set [8]. Besides, in data set [3], the Tm was 82 °C. The molecule further gave a clearance in data set [6] of 0.133 mL/min/kg.
“H-TTWEAWDRAIAEYAARIEALIRALQEQQEKNEAILREL-OH” showed a half-life in data set [1] of 12.4 h. For the same molecule, the half-maximal inhibitory concentration (IC50) was 0.019 µg/mL in data set [2]; 0.038 µg/mL in data set [4]; 0.196 µg/mL in data set [5]; 0.043 µg/mL in data set [7]; 0.079 µg/mL in data set [8]. The Tm in data set [3] is 85 °C. Further, the clearance in data set [6] was 0.2 mL/min/kg.
For the molecule “H-TTWEAWDRAIAEYAARIEALIRASQEQQEKNEAELREL-OH”, in data set [1], the half-life is 1.2 h. Moreover, the IC50 stood at 0.006 µg/mL in data set [2]; 0.072 µg/mL in data set [4]; 1.31 µg/mL in data set [5]; 0.013 µg/mL in data set [7]; 0.022 µg/mL in data set [8]. Also, the Tm in data set [3] came to 78 °C. Also, the clearance in data set [6] was 1.43 mL/min/kg.
In turn, enfuvirtide showed a half-life in data set [1] of 8.8 h. Moreover, the half-maximal inhibitory concentration (IC50) in data set [2] turned out to be 0.006 µg/mL; in data set [4] it was 55 µg/mL; in data set [5] it was 47.8 µg/mL; in data set [7], 0.05 µg/mL; in data set [8], 0.526 µg/mL. For the same molecule, the Tm in data set [3] was less than 5 °C. Also, in data set [6], the clearance is 0.667 mL/min/kg.

(Values after ChEMBL document CHEMBL1147044, “Design of helical, oligomeric HIV-1 fusion inhibitor peptides with potent activity against enfuvirtide-resistant virus” (Proc Natl Acad Sci U S A, 2007).)
